Experimental data from publication PMC4486254 (Bioorganic & medicinal chemistry, 2010).

Tested on: HIV-1HXB2
Assay: Replication assay
Type: cell-based
Conditions: at concentrations below 10 µM; MT-4 Luc system
Procedure, shortened: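 MT-4 cells stably transduced with a firefly luciferase cassette by a murine leukemia viral vector, constitutively expressing luciferase. 1 × 10^3 cells per well infected with HIV-1 HXB2 alongside various peptide concentrations. Cells lysed at 6–7 days post-infection; luciferase activity measured as chemiluminescence, in relative luciferase units. A retained signal indicates protection from virus-induced death; a drop indicates cytotoxicity.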

Ac-QIFEHLAGIIQILRFLRI-R8-NH2 [control peptide isomer of 5]
anti-HIV activity (in words): did not show anti-HIV activity
